The structures appear in SMILES notation.

Test [1] deals with T1, Angiotensin-converting enzyme (Mus musculus) (UniProt P09470).
T1 sequence (whole entry): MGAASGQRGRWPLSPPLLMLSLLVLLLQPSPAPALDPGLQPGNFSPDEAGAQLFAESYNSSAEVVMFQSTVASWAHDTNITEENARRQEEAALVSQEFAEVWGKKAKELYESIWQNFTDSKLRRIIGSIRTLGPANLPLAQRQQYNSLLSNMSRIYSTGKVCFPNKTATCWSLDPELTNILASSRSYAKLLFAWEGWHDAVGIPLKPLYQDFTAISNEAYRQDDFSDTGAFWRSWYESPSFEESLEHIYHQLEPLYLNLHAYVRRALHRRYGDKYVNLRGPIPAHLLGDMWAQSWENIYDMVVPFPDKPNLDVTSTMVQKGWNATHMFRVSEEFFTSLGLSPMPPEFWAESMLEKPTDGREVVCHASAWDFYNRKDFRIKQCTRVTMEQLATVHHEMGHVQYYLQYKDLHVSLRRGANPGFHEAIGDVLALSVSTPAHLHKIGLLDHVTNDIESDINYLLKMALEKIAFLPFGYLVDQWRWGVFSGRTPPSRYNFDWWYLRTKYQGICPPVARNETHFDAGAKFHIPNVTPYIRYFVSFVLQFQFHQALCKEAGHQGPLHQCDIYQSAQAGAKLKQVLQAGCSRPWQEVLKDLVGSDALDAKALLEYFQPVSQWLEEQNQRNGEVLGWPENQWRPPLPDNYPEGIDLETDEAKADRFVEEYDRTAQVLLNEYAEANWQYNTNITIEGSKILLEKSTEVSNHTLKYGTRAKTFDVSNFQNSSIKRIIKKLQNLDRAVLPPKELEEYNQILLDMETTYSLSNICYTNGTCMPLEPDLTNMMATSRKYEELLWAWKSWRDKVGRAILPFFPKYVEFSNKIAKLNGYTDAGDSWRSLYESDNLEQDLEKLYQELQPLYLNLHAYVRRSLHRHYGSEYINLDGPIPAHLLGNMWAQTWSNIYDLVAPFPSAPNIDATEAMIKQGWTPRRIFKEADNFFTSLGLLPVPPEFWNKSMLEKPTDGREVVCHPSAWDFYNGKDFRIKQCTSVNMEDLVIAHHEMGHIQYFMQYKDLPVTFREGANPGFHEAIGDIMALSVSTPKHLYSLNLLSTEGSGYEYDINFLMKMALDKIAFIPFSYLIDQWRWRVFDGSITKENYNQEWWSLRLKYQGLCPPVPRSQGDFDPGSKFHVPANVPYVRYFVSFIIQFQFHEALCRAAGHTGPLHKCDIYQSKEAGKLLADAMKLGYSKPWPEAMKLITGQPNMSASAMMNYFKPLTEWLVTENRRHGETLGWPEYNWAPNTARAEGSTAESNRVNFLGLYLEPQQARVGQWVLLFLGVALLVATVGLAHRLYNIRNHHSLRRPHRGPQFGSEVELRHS
Kind of test: (§1) In vivo percent inhibition activity against lung Angiotensin I converting enzyme 2 hr after oral administration of a dose of 2.6 x 10e-5 mol/kg. The test is classed as functional, organism-based. Summed up:
(§2)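 Mice dosed orally in 10% ethanol/10% cremophor/80% water. At 2 h, [3H]trandaloprilate (0.5 µCi) given iv; 15 min later lungs homogenized at 4 °C in 50 mM Tris-HCl pH 8.0 with 1 mM NaCl, centrifuged, and radioactivity counted. Total binding from untreated mice; nonspecific binding from probe coinjected with 1000 equiv captopril.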

The target of test [2] is T2, Neprilysin (Mus musculus) (UniProt Q61391).
T2 sequence (whole entry): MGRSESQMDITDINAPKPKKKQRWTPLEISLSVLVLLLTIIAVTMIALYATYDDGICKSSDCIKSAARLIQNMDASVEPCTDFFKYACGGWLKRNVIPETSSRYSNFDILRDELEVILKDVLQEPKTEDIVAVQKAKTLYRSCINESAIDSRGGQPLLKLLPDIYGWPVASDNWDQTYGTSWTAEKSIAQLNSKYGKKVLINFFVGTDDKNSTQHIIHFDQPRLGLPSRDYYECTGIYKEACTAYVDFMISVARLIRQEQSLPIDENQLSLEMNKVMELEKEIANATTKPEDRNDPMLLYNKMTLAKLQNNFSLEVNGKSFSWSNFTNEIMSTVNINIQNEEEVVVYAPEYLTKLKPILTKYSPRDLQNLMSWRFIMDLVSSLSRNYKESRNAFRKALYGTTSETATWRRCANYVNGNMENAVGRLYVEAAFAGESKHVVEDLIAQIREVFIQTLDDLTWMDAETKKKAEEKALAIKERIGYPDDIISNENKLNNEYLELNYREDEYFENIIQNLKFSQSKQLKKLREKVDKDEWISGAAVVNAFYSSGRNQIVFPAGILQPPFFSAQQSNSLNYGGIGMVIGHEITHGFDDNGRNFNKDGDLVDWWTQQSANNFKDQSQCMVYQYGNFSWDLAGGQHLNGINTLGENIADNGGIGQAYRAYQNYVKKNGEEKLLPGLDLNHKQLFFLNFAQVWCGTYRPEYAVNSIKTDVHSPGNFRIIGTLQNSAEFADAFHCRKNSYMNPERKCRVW
Description: (§3) In vivo percent inhibition activity against kidney Neutral endopeptidase 2 hr after oral administration of a dose of 2.6 x 10e-5 mol/kg. The test is classed as functional, organism-based. Summed up:
(§4)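 Mice given a single oral dose in 10% ethanol/10% cremophor/80% water; kidneys taken 2 h later and homogenized at 4 °C in 50 mM Tris-HCl pH 7.4. Membrane fraction (100000g) preincubated 5 min at 25 °C with bestatin and captopril, then incubated 10 min with [3H]-D-Ala2-Leu-enkephalin (2 × 10^-8 M). [3H]Tyr-D-Ala-Gly counted; blanks contained 10^-5 M retrothiorphan.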

In test [3] the target is T1, Angiotensin-converting enzyme (Mus musculus). The description is as §1. The test is classed as organism-based. In short, it runs like this: as §2
Test [4] addresses T2, Neprilysin (Mus musculus). The description is as §3. Type of test: organism-based. Summed up:
as §4

For the compound `O=C(NCC(=O)N1[C@@H](c2ccccc2O)CC[C@H]1C(=O)O)[C@@H](S)Cc1ccc(O)cc1`, the inhibition – broadly, the change of the read-out against control, counted positive when it falls – was 82% in test [1] and 69% in test [2].
In the same order, the values of `Cc1ccc([C@H]2CC[C@@H](C(=O)O)N2C(=O)CNC(=O)[C@@H](S)Cc2ccc(O)cc2)cc1` are 33% and 3%.
In the same order, the values of `Cc1ccccc1[C@H]1CC[C@@H](C(=O)O)N1C(=O)CNC(=O)[C@@H](S)Cc1ccccc1` are 57% and 37%.
Consider `Cc1ccc([C@H]2CC[C@@H](C(=O)O)N2C(=O)CNC(=O)[C@@H](S)Cc2ccccc2)cc1`, for which the inhibition in test [1] amounted to 42%; in test [2], 34%.
With `Cc1ccccc1C1CC[C@@H](C(=O)O)N1C(=O)CNC(=O)[C@@H](S)Cc1ccc(O)cc1` (single isomer, unassigned), the inhibition in test [3] was determined as 60%; in test [4] it was 44%.
As to `O=C(NCC(=O)N1[C@@H](c2ccccc2)CC[C@H]1C(=O)O)[C@@H](S)Cc1ccccc1`, the results for the inhibition in test [1] and in test [2] were 63% and 75%, respectively.
Take `O=C(NCC(=O)N1[C@@H](c2cccc(O)c2)CC[C@H]1C(=O)O)[C@@H](S)Cc1ccc(O)cc1`: the inhibition in test [3] came to 89%; in test [2], 72%.
